# pIC50: −log10 of the molar value.
# Experiments:
# [1] = test system: NCI-H322M; test: Growth inhibition of human NCI-H322M cells measured after 48 hrs by SRB assay; format: functional
# How it was run: (§1)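 NCI 60-line format with five concentrations (10-fold or ½-log serial dilutions) from DMSO stocks in medium with 50 μg/mL gentamicin. Cells preincubated 24 h, then exposed 48 h at 37°C, 5% CO2. Time-zero plates TCA-fixed. SRB absorbance read at 515 nm. GI50 taken from [(Ti−Tz)/(C−Tz)]×100 = 50. Out-of-range values are expressed as > or < the highest or lowest concentration tested.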
# [2] = test system: EKVX; test: Growth inhibition of human EKVX cells measured after 48 hrs by SRB assay; format: functional; how it was run: as §1
# [3] = test system: BT-549; test: Growth inhibition of human BT-549 cells measured after 48 hrs by SRB assay; format: functional; how it was run: as §1
# [4] = test system: LOX IMVI; test: Growth inhibition of human LOX IMVI cells measured after 48 hrs by SRB assay; format: functional; conditions: for CC50: read-out: LC50 (the source's name); how it was run: as §1
# [5] = test system: SN12C; test: Growth inhibition of human SN12C cells measured after 48 hrs by SRB assay; format: functional
# How it was run: (§2)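 NCI 60-line SRB screen: cells seeded […], grown 24 h at 37°C, 5% CO2, then exposed 48 h to five concentrations (10-fold or ½-log dilutions from DMSO stock). Adherent cells fixed with cold TCA (final 10%), suspension cells with 80% TCA (final 16%); SRB stained, read at 515 nm. GI50 from time-zero, control and treated absorbances.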
# [6] = test system: MOLT-4; test: Growth inhibition of human MOLT-4 cells measured after 48 hrs by SRB assay; format: functional; how it was run: as §1
# [7] = test system: MDA-MB-231; test: Growth inhibition of human MDA-MB-231 cells measured after 48 hrs by SRB assay; format: functional; how it was run: as §1
# [8] = test system: HL-60; test: Induction of apoptosis in human HL-60 cells assessed as late apoptotic cells measured after 24 hrs by Annexin-V/propidium iodide staining based flow cytometry (reference value: 0.61%); format: functional
# [9] = test system: HCT-116; test: Growth inhibition of human HCT-116 cells measured after 48 hrs by SRB assay; format: functional; how it was run: as §1
# [10] = test system: PC-3; test: Growth inhibition of human PC-3 cells measured after 48 hrs by SRB assay; format: functional; how it was run: as §2
# [11] = test system: MDA-MB-435; test: Growth inhibition of human MDA-MB-435 cells measured after 48 hrs by SRB assay; format: functional; how it was run: as §1
# [12] = test system: SK-MEL-2; test: Growth inhibition of human SK-MEL-2 cells measured after 48 hrs by SRB assay; format: functional; how it was run: as §2
# [13] = test system: 786-0; test: Growth inhibition of human 786-0 cells measured after 48 hrs by SRB assay; format: functional; conditions: for CC50: read-out: LC50 (the source's name); how it was run: as §1
# [14] = test system: SK-OV-3; test: Growth inhibition of human SK-OV-3 cells measured after 48 hrs by SRB assay; format: functional; how it was run: as §2
# [15] = test system: T47D; test: Growth inhibition of human T47D cells measured after 48 hrs by SRB assay; format: functional; how it was run: as §2
# [16] = test system: OVCAR-4; test: Growth inhibition of human OVCAR-4 cells measured after 48 hrs by SRB assay; format: functional; how it was run: as §1
# [17] = test system: COLO 205; test: Growth inhibition of human COLO 205 cells measured after 48 hrs by SRB assay; format: functional; how it was run: as §1
# [18] = test system: SF-268; test: Growth inhibition of human SF-268 cells measured after 48 hrs by SRB assay; format: functional; how it was run: as §2
# [19] = Cytotoxicity against human PCS-800-017 cells assessed as reduction in cell viability measured after 24 hrs by MTT assay; format: toxicity, cell-based
# How it was run: (§3)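 MTT viability with 24 h incubation in 96-well plates. Five semi-log concentrations from 0.01 to 100 μM. Formazan absorbance read at 570 nm, with 690 nm background subtracted. Run in triplicate. IC50 obtained by sigmoidal dose-response fitting. Cells are leukemia HL-60(TB) and normal lymphocytes (PCS-800-017).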
# [20] = test system: K562; test: Growth inhibition of human K562 cells measured after 48 hrs by SRB assay; format: functional; how it was run: as §1
# [21] = test system: OVCAR-8; test: Growth inhibition of human OVCAR-8 cells measured after 48 hrs by SRB assay; format: functional; how it was run: as §1
# [22] = test system: UACC-257; test: Growth inhibition of human UACC-257 cells measured after 48 hrs by SRB assay; format: functional; conditions: for CC50: read-out: LC50 (the source's name); how it was run: as §2
# [23] = test system: A498; test: Growth inhibition of human A498 cells measured after 48 hrs by SRB assay; format: functional; how it was run: as §1
# [24] = test system: MCF7; test: Growth inhibition of human MCF7 cells measured after 48 hrs by SRB assay; format: functional; how it was run: as §1
# [25] = test system: HCT-15; test: Growth inhibition of human HCT-15 cells measured after 48 hrs by SRB assay; format: functional; how it was run: as §1
# [26] = test system: M14; test: Growth inhibition of human M14 cells measured after 48 hrs by SRB assay; format: functional; how it was run: as §1
# [27] = test system: CAKI-1; test: Growth inhibition of human CAKI-1 cells measured after 48 hrs by SRB assay; format: functional; how it was run: as §1
# [28] = test system: U-251; test: Growth inhibition of human U-251 cells measured after 48 hrs by SRB assay; format: functional; how it was run: as §2
# [29] = test system: NCI/ADR-RES; test: Growth inhibition of human NCI/ADR-RES cells measured after 48 hrs by SRB assay; format: functional; how it was run: as §1
# [30] = test system: HT-29; test: Growth inhibition of human HT-29 cells measured after 48 hrs by SRB assay; format: functional; how it was run: as §1
# [31] = test system: A549; test: Growth inhibition of human A549 cells measured after 48 hrs by SRB assay; format: functional; how it was run: as §1
# [32] = test system: HL-60; test: Cytotoxicity against human HL-60 cells assessed as reduction in cell viability measured after 24 hrs by MTT assay; format: functional, cell-based; conditions: HL-60, 24 h; how it was run: as §3
# [33] = test system: NCI-H460; test: Growth inhibition of human NCI-H460 cells measured after 48 hrs by SRB assay; format: functional; how it was run: as §1
# [34] = test system: OVCAR-5; test: Growth inhibition of human OVCAR-5 cells measured after 48 hrs by SRB assay; format: functional; conditions: for CC50: read-out: LC50 (the source's name); how it was run: as §1
# [35] = test system: NCI-H522; test: Growth inhibition of human NCI-H522 cells measured after 48 hrs by SRB assay; format: functional; how it was run: as §1
# [36] = test system: SNB-19; test: Growth inhibition of human SNB-19 cells measured after 48 hrs by SRB assay; format: functional; how it was run: as §2
smiles,measurement,setting,value
CCOc1cc(/C=N/Nc2nc(-c3cccc([N+](=O)[O-])c3)cs2)ccc1O,GI50,[1],4.32 µM
same,TGI,[1],16.9 µM
same,GI50,[2],3.17 µM
same,TGI,[2],16.4 µM
same,GI50,[3],2.84 µM
same,TGI,[3],8.12 µM
same,GI50,[4],1.73 µM
same,TGI,[4],3.59 µM
same,CC50,[4],7.46 µM
same,GI50,[5],2.41 µM
same,TGI,[5],9.9 µM
same,GI50,[6],1.74 µM
same,TGI,[6],5.94 µM
same,GI50,[7],1.78 µM
same,TGI,[7],3.88 µM
same,Activity,[8],16.27%
same,GI50,[9],2.34 µM
same,TGI,[9],5.83 µM
same,GI50,[10],2.54 µM
same,TGI,[10],11.4 µM
same,GI50,[11],2.7 µM
same,TGI,[11],9.14 µM
same,GI50,[12],2.48 µM
same,TGI,[12],6.75 µM
same,GI50,[13],2.75 µM
same,TGI,[13],8.68 µM
same,CC50,[13],81.8 µM
same,GI50,[14],3.36 µM
same,TGI,[14],27.8 µM
same,GI50,[15],3.69 µM
same,TGI,[15],16.3 µM
same,GI50,[16],2.41 µM
same,TGI,[16],8.05 µM
same,GI50,[17],16.4 µM
same,TGI,[17],38.7 µM
same,GI50,[18],3.45 µM
same,TGI,[18],27.4 µM
same,IC50 at 24 h,[19],28.6 µM
same,GI50,[20],3.05 µM
same,TGI,[20],34.3 µM
same,GI50,[21],2.84 µM
same,TGI,[21],9.63 µM
same,GI50,[22],1.71 µM
same,TGI,[22],3.23 µM
same,CC50,[22],6.08 µM
same,GI50,[23],20.2 µM
same,TGI,[23],44.8 µM
same,GI50,[24],2.86 µM
same,TGI,[24],10.9 µM
same,GI50,[25],2.86 µM
same,TGI,[25],11.8 µM
same,GI50,[26],1.85 µM
same,TGI,[26],3.89 µM
same,GI50,[27],2.18 µM
same,TGI,[27],6.88 µM
same,GI50,[28],3.08 µM
same,TGI,[28],14.1 µM
same,GI50,[29],2.72 µM
same,TGI,[29],8.59 µM
same,GI50,[30],33.7 µM
same,TGI,[30],> 100 µM
same,GI50,[31],3.45 µM
same,TGI,[31],14.1 µM
same,pIC50,[32],5.63
same,GI50,[33],2.4 µM
same,TGI,[33],5.81 µM
same,GI50,[34],3.79 µM
same,TGI,[34],16.2 µM
same,CC50,[34],51.3 µM
same,GI50,[35],1.85 µM
same,TGI,[35],4.21 µM
same,GI50,[36],3.35 µM
same,TGI,[36],20.8 µM
O=[N+]([O-])c1cc(/C=N/Nc2nc(-c3ccc(Cl)cc3)cs2)ccc1Cl,GI50,[1],3.23 µM
same,TGI,[1],13.7 µM
same,GI50,[2],10.3 µM
same,TGI,[2],22.9 µM
same,GI50,[3],14.5 µM
same,TGI,[3],40.4 µM
same,GI50,[4],3.91 µM
same,TGI,[4],> 100 µM
same,CC50,[4],> 100 µM
same,GI50,[5],15.1 µM
same,TGI,[5],61.5 µM
same,GI50,[6],3.43 µM
same,TGI,[6],24.1 µM
same,GI50,[7],17.4 µM
same,TGI,[7],42.6 µM
same,Activity,[8],17.92%
same,GI50,[9],16.3 µM
same,TGI,[9],36.6 µM
same,GI50,[10],1.91 µM
same,TGI,[10],4.46 µM
same,GI50,[11],23.2 µM
same,TGI,[11],98.3 µM
same,GI50,[12],24 µM
same,TGI,[12],81.5 µM
same,GI50,[13],19.8 µM
same,TGI,[13],61.3 µM
same,CC50,[13],> 100 µM
same,GI50,[14],21.8 µM
same,TGI,[14],65 µM
same,GI50,[15],1.8 µM
same,TGI,[15],3.81 µM
same,GI50,[16],8.25 µM
same,TGI,[16],35.9 µM
same,GI50,[17],15.4 µM
same,TGI,[17],29.7 µM
same,GI50,[18],8.44 µM
same,TGI,[18],31.8 µM
same,IC50 at 24 h,[19],22.7 µM
same,GI50,[20],5.86 µM
same,TGI,[20],66.4 µM
same,GI50,[21],14.9 µM
same,TGI,[21],54.1 µM
same,GI50,[22],7.52 µM
same,TGI,[22],22 µM
same,CC50,[22],51.6 µM
same,GI50,[23],14.8 µM
same,TGI,[23],39.6 µM
same,GI50,[24],1.79 µM
same,TGI,[24],3.81 µM
same,GI50,[25],13.1 µM
same,TGI,[25],42.1 µM
same,GI50,[26],17 µM
same,TGI,[26],45.6 µM
same,GI50,[27],14.6 µM
same,TGI,[27],32.1 µM
same,GI50,[28],4.37 µM
same,TGI,[28],17 µM
same,GI50,[29],16.8 µM
same,TGI,[29],41.5 µM
same,GI50,[30],3.6 µM
same,TGI,[30],15.4 µM
same,GI50,[31],78.4 µM
same,TGI,[31],> 100 µM
same,pIC50,[32],5.64
same,GI50,[33],13.6 µM
same,TGI,[33],26.5 µM
same,GI50,[34],23 µM
same,TGI,[34],78.2 µM
same,CC50,[34],> 100 µM
same,GI50,[35],9.45 µM
same,TGI,[35],67.6 µM
same,GI50,[36],10.5 µM
same,TGI,[36],24.2 µM

# Reference: ChEMBL document CHEMBL6177937, “Design, synthesis, and biological evaluation of novel thiazole derivatives as PI3K/mTOR dual inhibitors” (RSC Med Chem, 2024)
